Experimental data taken from ChEMBL document CHEMBL1129364, “Pyrrolobenzothiazepinones and pyrrolobenzoxazepinones: novel and specific non-nucleoside HIV-1 reverse transcriptase inhibitors with antiviral activity” (J Med Chem, 1996).
Active and inactive are the calls of the source. The calls are words filed in the database; no cut-off is given here.

Key:
[1] = target: Human immunodeficiency virus type 1 reverse transcriptase (Human immunodeficiency virus 1, UniProt Q72547); test: (§1) Compound was tested for Inhibition of HIV-1 RT activity.
Summary of the method: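 Recombinant HIV-1 RT (0.1 unit), 37 °C for 30 min in 50 mM Tris·HCl pH 8.2, 1 mM DTT, 80 mM KCl, 12 mM MgCl2, 0.01% Triton X-100. Template-primer poly(rA)/(dT)12-18 with [3H]dTTP or poly(rC)/(dG)12-18 with [3H]dGTP. Compounds added in DMSO (10% final). Stopped with 20% TCA; precipitate counted. IC50 is the mean of at least three experiments.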

CEM-SS [2] = test: Cytotoxic concentration against 50% survival of uninfected untreated control CEM-SS cells; format: cell-based; conditions: Homo sapiens
[3] = Selective index is the ratio between IC50 and EC50; format: functional
Summary of the method: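 Selectivity index calculated as CEM-SS cytotoxic IC50 divided by anti-HIV-1 EC50.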

[4] = (§2) Effective concentration against 50% survival of HIV -1 infected cells relative to uninfected untreated control (in vitro anti HIV-1 activity); format: functional; conditions: Human immunodeficiency virus 1
Summary of the method: (§3)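 HIV-1-infected CEM T4 lymphocytes were scored for protection from cell death. […] An AZT-treated positive control was run at the same time.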

[5] = Selectivity index is the ratio between IC50 and ED50 from HIV-1 (6R) on MT-4 cell lines; format: functional, MT4
[6] = test system: Human immunodeficiency virus 2; test: In vitro inhibitory activity against HIV-2 (ROD) HIV strain; NT ='Not active'; format: functional, organism-based
Summary of the method: (§4)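 ED50 measured against a panel of viruses in MT-2, MT-4 and CEM-SS cells. The panel comprised HIV-1 (6S) and (6R), the pyridinone-resistant strain A-17, HIV-1 IIIB, HIV-1 RF, a diphenyl sulfone-resistant HIV, N119, SIV MAC 251 and HIV-2 ROD.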

MT4 [7] = test: IC50 value determined from the inhibition of HIV strain AZT-sensitive activity tested on MT-4 cell lines.; format: functional, cell-based; conditions: Homo sapiens
MT4 [8] = test: ED50 value determined from the inhibition of HIV strain HIV-1 (6R), activity tested on MT-4 cell lines.; format: functional; conditions: Homo sapiens, read-out: ED50 (the source's name)
[9] = Selectivity index is the ratio between IC50 and ED50 from HIV-1 (IIIB) on MT-4 cell lines; format: functional, MT4
CEM-SS [10] = test: ED50 value determined from the inhibition of HIV strain HIV-1 RF, activity tested on CEM-SS cell lines.; format: functional; conditions: Homo sapiens, read-out: ED50 (the source's name)
MT4 [11] = test: IC50 value determined from the inhibition of HIV strain HIV-1(IIIB), activity tested on MT-4 cell lines.; format: functional, cell-based; conditions: Homo sapiens
[12] = SI - selectivity index determined from the ratio of IC50 to the ED50 determined on MT-4 cell lines of AZT-sensitive HIV strain.; format: functional, MT4
MT4 [13] = test: ED50 value determined from the inhibition of HIV strain HIV-1(IIIB), activity tested on MT-4 cell lines.; format: functional; conditions: Homo sapiens, read-out: ED50 (the source's name)
[14] = Selective index is the ratio between IC50 and EC50 from CEM-SS cells; format: functional
[15] = test system: Human immunodeficiency virus 1; test: In vitro inhibitory activity against HIV-1 (A-17) HIV strain; NT ='Not active'; format: functional, organism-based; summary of the method: as §4
MT4 [16] = test: ED50 value determined from the inhibition of HIV strain AZT-sensitive activity tested on MT-4 cell lines.; format: functional; conditions: Homo sapiens, read-out: ED50 (the source's name)
CEM-SS [17] = test: IC50 value determined from the inhibition of HIV strain HIV-1 RF, activity tested on CEM-SScell lines.; format: functional, cell-based; conditions: Homo sapiens
Summary of the method: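 Cell-protection assay: HIV-1-infected T4 lymphocytes (CEM-SS) scored for survival. The value is the drug concentration giving 50% survival of infected cells relative to uninfected untreated controls. An AZT-treated positive control was run at the same time under identical conditions. Details follow a previously reported procedure.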

MT4 [18] = test: IC50 value determined from the inhibition of HIV strain HIV-1 (6R), activity tested on MT-4 cell lines.; format: functional, cell-based; conditions: Homo sapiens
CEM-SS [19] = test: as §2; format: functional, cell-based; conditions: Homo sapiens; summary of the method: as §3
[20] = target: Human immunodeficiency virus type 1 protease (Human immunodeficiency virus 1, UniProt Q72874); test: as §1
Summary of the method: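 Recombinant HIV-1 RT (0.1 unit) was incubated 30 min at 37 °C in 50 mM Tris·HCl pH 8.2 with 1 mM DTT, 80 mM KCl, 12 mM MgCl2 and 0.01% Triton X-100. Template-primer was poly(rA)/(dT)12-18 with [3H]dTTP or poly(rC)/(dG)12-18 with [3H]dGTP. DMSO was 10% final. Reactions were stopped with TCA and precipitated radioactivity counted. IC50 is the mean of at least three experiments.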

[21] = Effective concentration against 50% survival of HIV -1 infected cells relative to uninfected untreated control (in vitro anti HIV-1 activity); NA =' Not active'; format: functional, Human immunodeficiency virus 1; summary of the method: as §3
[22] = test system: Human immunodeficiency virus 2; test: Inhibitory activity against HIV-2 (ROD); NA ='Not active'; format: functional, organism-based; summary of the method: as §4
MT2 [23] = test: ED50 value determined from the inhibition of HIV strain AZT-sensitive activity tested on MT-2 cell lines.; format: functional; conditions: Homo sapiens, read-out: ED50 (the source's name)
[24] = test system: Human immunodeficiency virus 1; test: Effective dose against AZT resistant strain; NA ='Not active'; format: functional, organism-based
[25] = test system: Human immunodeficiency virus 1; test: Effective dose against HIV-1 (IIIB strain); NA ='Not active'; format: functional, organism-based; summary of the method: as §4
MT2 [26] = test: IC50 value determined from the inhibition of HIV strain AZT-sensitive activity tested on MT-2 cell lines; format: functional, cell-based; conditions: Homo sapiens
[27] = test system: Human immunodeficiency virus 1; test: Inhibitory activity against HIV-1 (A-17 cell lines); NA ='Not active'; format: functional, organism-based; summary of the method: as §4
[28] = Effective concentration against 50% survival of HIV -1 infected cells relative to uninfected untreated control (in vitro anti HIV-1 activity); NA ='Not active'; format: functional, Human immunodeficiency virus 1; summary of the method: as §3

With `O=C1c2cccn2-c2ccccc2SC1c1ccccc1` (stereo unspecified) the IC50 [1] was 100 µM and the IC50 (CEM-SS [2]) was 18.3 µM.
`CCC1(c2ccccc2)C(=O)c2cccn2-c2ccccc2[S+]1[O-]` (stereo unspecified) showed an IC50 [1] of 500 µM.
`CCC1Oc2ccccc2-n2cccc2C1=O` (stereo unspecified) showed an IC50 [1] of 100 µM.
Compound `CCC1(c2ccccc2)C(=O)c2cccn2-c2ccccc2S1(=O)=O` (stereo unspecified) has an IC50 [1] greater than 300 µM.
Compound `CCC1(CC=C(C)C)Oc2ccccc2-n2cccc2C1=O` (stereo unspecified) has an SI [3] of 35, an EC50 [4] of 1.35 µM and an IC50 (CEM-SS [2]) of 45.2 µM.
With `CCC1(c2ccccc2)Oc2ccccc2-n2cccc2C1=O` (stereo unspecified) the IC50 [1] was 0.25 µM, the SI [5] was 1.7 and the Activity [6] was “inactive”. It also gave an EC50 [4] of 0.47 µM, an IC50 (MT4 [7]) of 3.3 µM and an IC50 (CEM-SS [2]) of 4.9 µM. It also gave an EC50 (MT4 [8]) of 1.6 µM, an SI [9] of 25 and an EC50 (CEM-SS [10]) of 0.12 µM. The IC50 (MT4 [11]) was 3.31 µM, the SI [12] was 8 and the EC50 (MT4 [13]) was 0.13 µM. The SI [14] was 10.4, the Activity [15] was “inactive” and the EC50 (MT4 [16]) was 0.42 µM. It also gave an IC50 (CEM-SS [17]) of 10.4 µM and an IC50 (MT4 [18]) of 2.9 µM.
`Cc1cn([C@H]2C[C@H](N=[N+]=[N-])[C@@H](CO)O2)c(=O)[nH]c1=O` [ZIDOVUDINE] gave an SI [3] of 526, an IC50 (CEM-SS [2]) greater than 1 µM and an EC50 (CEM-SS [19]) of 0.0019 µM.
With `CCCC1(c2ccccc2)Oc2ccccc2-n2cccc2C1=O` (stereo unspecified) the IC50 [1] was 500 µM and the IC50 (CEM-SS [2]) was greater than 150 µM.
In the case of `O=C1c2cccn2-c2ccccc2OC1(CC1CC1)c1ccccc1` (stereo unspecified), the IC50 [1] is reported as greater than 500 µM and the IC50 (CEM-SS [2]) is reported as 11.8 µM.
In the case of `O=C1c2cccn2-c2ccccc2OC1c1ccccc1` (stereo unspecified), the IC50 [1] is reported as greater than 300 µM.
With `CCc1cc(NCc2nc3c(Cl)ccc(Cl)c3o2)c(O)nc1C` [L-697661] the IC50 [1] was 0.15 µM.
Compound `CC1(c2ccccc2)Oc2ccccc2-n2cccc2C1=O` (stereo unspecified) has an IC50 [1] of 10 µM, an SI [3] of 19.7 and an EC50 [4] of 0.35 µM. The IC50 (CEM-SS [2]) was 6.9 µM.
`O=C1c2cccn2-c2cc3ccccc3cc2OC1c1ccccc1` (stereo unspecified) showed an IC50 [1] greater than 300 µM.
Work on `C=CCC1(CC)Oc2ccccc2-n2cccc2C1=O` (stereo unspecified) yielded an IC50 [1] of 5 µM.
`CCCC1(CC)Oc2ccccc2-n2cccc2C1=O` (stereo unspecified) gave an IC50 [1] of 10 µM.
`CCOC1=C(c2ccccc2)Oc2ccccc2-n2cccc21` gave an IC50 [20] greater than 300 µM.
With `CCC1(c2ccccc2)Sc2cccc(Cl)c2-n2cccc2C1=O` (stereo unspecified) the IC50 [1] was 600 µM and the IC50 [21] was “Not Active”.
For `CCC1(c2ccccc2)Sc2ccccc2-n2cccc2C1=O` (stereo unspecified), the Activity [22] was “inactive”, the IC50 [1] was 15 µM and the EC50 (MT2 [23]) was 8.7 µM. For the same compound, the SI [3] was 55.2, the EC50 [4] was 1.8 µM and the Activity [24] was “inactive”. For the same compound, the IC50 (CEM-SS [2]) was 100 µM, the Activity [25] was “inactive” and the IC50 (MT2 [26]) was 110 µM. For the same compound, the Activity [27] was “inactive”.
With `O=C1c2cccn2-c2ccccc2OC1c1ccc2ccccc2c1` (stereo unspecified) the IC50 [1] was greater than 300 µM.
`CC1(c2ccccc2)Sc2ccccc2-n2cccc2C1=O` (stereo unspecified) showed an IC50 [1] of 5 µM and an EC50 [4] of 0.81 µM.
Compound `CC(C)=CCC1(c2ccccc2)Oc2ccccc2-n2cccc2C1=O` (stereo unspecified) has an IC50 [1] greater than 500 µM and an IC50 (CEM-SS [2]) of 120 µM.
Compound `CCC1(c2ccccc2)Sc2c(Cl)cccc2-n2cccc2C1=O` (stereo unspecified) has an IC50 [1] of 500 µM.
With `CCC1(c2ccccc2)Sc2ccc(C)cc2-n2cccc2C1=O` (stereo unspecified) the IC50 [1] was greater than 600 µM and the IC50 [28] was “Not Active”.
For `C=CCC1(c2ccccc2)Oc2ccccc2-n2cccc2C1=O` (stereo unspecified), the IC50 [1] was 25 µM, the SI [3] was 9 and the EC50 [4] was 0.71 µM. For the same compound, the IC50 (CEM-SS [2]) was 6.4 µM.
Compound `CCC1(c2ccc3ccccc3c2)Oc2ccccc2-n2cccc2C1=O` (stereo unspecified) has an IC50 [1] of 0.5 µM, an SI [3] of 44 and an EC50 [4] of 0.85 µM. It also gave an IC50 (CEM-SS [2]) of 37.3 µM.
With `CCC1(c2ccccc2)Oc2cc3ccccc3cc2-n2cccc2C1=O` (stereo unspecified) the IC50 [1] was 150 µM.
